According to ChEMBL document CHEMBL2150951, “Studies on the antimicrobial properties of N-acylated ciprofloxacins” (2012):
Values after ≈ are worked out from the molar mass of the structure shown. Active and inactive are the calls of the source. No cut-off for these calls is given here.

Tests used:
Staphylococcus aureus [1] = test: Antibacterial activity against methicillin-resistant Staphylococcus aureus ATCC 43300; format: functional
Procedure, shortened: (§1)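 MIC against S. aureus strains was run by an earlier published procedure, tested in triplicate. Values were averaged and expressed as µg/ml of compound.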

Bacillus anthracis = test: Antibacterial activity against Bacillus anthracis sterne at 50 ug per disc by Kirby-Bauer disc diffusion assay; format: functional; settings: read-out: DIZ
Procedure, shortened: (§2)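 Kirby-Bauer disk diffusion with 50 µg compound per 6 mm paper disk. Organisms were grown and plated by an earlier method. The zone-of-inhibition diameter was recorded to the nearest mm and averaged over three independent experiments. No zone was reported as 6 mm, the disk diameter.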

Enterococcus faecalis = test: Antibacterial activity against Enterococcus faecalis DS16 at 50 ug per disc by Kirby-Bauer disc diffusion assay; format: functional; settings: read-out: DIZ
Procedure, shortened: (§3)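 Disks carried 50 µg of compound. Zone diameter was measured to the nearest mm and averaged over three independent experiments. A value of 6 mm, the disk diameter, was recorded where no inhibition was seen.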

Staphylococcus aureus [2] = test: Antibacterial activity against methicillin-susceptible Staphylococcus aureus SH1000; format: functional
Procedure, shortened: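 MIC in µg/ml, tested in triplicate and averaged, with ciprofloxacin as positive control.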

[3] = Antibacterial activity against Bartonella henselae Houston-1 infected in human HMEC1 cells assessed as intracellular bacterial load at 1 ug/mL incubated for 96 hrs followed by compound washout measured after 7 days relative to control; format: functional, Bartonella henselae str. Houston-1
Procedure, shortened: (§4)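 HMEC-1 cells grown in MCDB131 with 10% FBS, EGF and hydrocortisone were infected with B. henselae Houston-1 at MOI 100 for 4 h. Extracellular bacteria were killed with gentamicin (200 µg/ml, 1 h), then compound was added at 0.1 or 1.0 µg/ml for 96 h. After washing, cells were lysed with 0.1% saponin and lysates plated on chocolate agar for 7 days. CFU are given as a percentage of the media-only control.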

[4] = Antibacterial activity against Bartonella henselae ATCC 49882 after 7 days by agar dilution method; format: functional, Bartonella henselae str. Houston-1; settings: ATCC 49882, 168 h
Procedure, shortened: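 Agar dilution on chocolate agar containing compound at 10.0, 1.0 and 0.1 µg/ml, with 2-fold steps at and below 1.0 µg/ml for compounds active there. Controls were DMSO-only and drug-free plates. 25 µl of a McFarland 2.0 suspension in heart infusion broth was spotted and incubated 7 days at 37 °C in 5% CO2. Growth was scored +/− on duplicate plates; triplicate results were averaged.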

[5] = Antibacterial activity against Bartonella henselae Houston-1 infected in human HMEC1 cells assessed as intracellular bacterial load at 0.1 ug/mL incubated for 96 hrs followed by compound washout measured after 7 days relative to control; format: functional, Bartonella henselae str. Houston-1; procedure, shortened: as §4
Staphylococcus aureus [6] = test: Antibacterial activity against methicillin-resistant Staphylococcus aureus isolate CBD 635; format: functional; procedure, shortened: as §1
Escherichia coli [7] = test: Antibacterial activity against Escherichia coli DH5alpha at 50 ug per disc by Kirby-Bauer disc diffusion assay; format: functional; settings: DH5[alpha], read-out: DIZ; procedure, shortened: as §3
[8] = Antibacterial activity against Bartonella henselae ATCC 49882 at 20 ug per disc after 7 days by Kirby-Bauer disc diffusion assay; format: functional, Bartonella henselae str. Houston-1; settings: ATCC 49882, 168 h, read-out: DIZ
Procedure, shortened: (§5)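 Each paper disk was loaded with 20 µl of a 1 mg/ml solution, dried for 20 min and stored desiccated at 4 °C. Growth from 4-day plates was suspended in heart infusion broth to McFarland 2.0 and swabbed onto chocolate agar (heart infusion agar base with 5% bovine hemoglobin). Plates were incubated 1 week at 37 °C in 5% CO2. Zone diameter was read to the nearest mm, in triplicate and averaged.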

Bartonella quintana = test: Antibacterial activity against Bartonella quintana ATCC VR358 at 20 ug per disc after 7 days by Kirby-Bauer disc diffusion assay; format: functional; settings: ATCC VR358, 168 h, read-out: DIZ; procedure, shortened: as §5
Bartonella vinsonii = test: Antibacterial activity against Bartonella vinsonii ATCC VR152 at 20 ug per disc after 7 days by Kirby-Bauer disc diffusion assay; format: functional; settings: ATCC VR152, 168 h, read-out: DIZ; procedure, shortened: as §5
Staphylococcus aureus [9] = test: Antibacterial activity against methicillin-resistant Staphylococcus aureus isolate CBD 635 at 50 ug per disc by Kirby-Bauer disc diffusion assay; format: functional; settings: read-out: DIZ; procedure, shortened: as §2
Bartonella elizabethae = test: Antibacterial activity against Bartonella elizabethae F9251 at 20 ug per disc after 7 days by Kirby-Bauer disc diffusion assay; format: functional; settings: F9251, 168 h, read-out: DIZ; procedure, shortened: as §5
Staphylococcus aureus [10] = test: Antibacterial activity against methicillin-susceptible Staphylococcus aureus SH1000 at MIC by serial dilution method; format: functional
Procedure, shortened: (§6)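 Tryptic soy agar contained compound at 1x, 1.5x, 2.0x or 2.5x the measured MSSA MIC. Cells from 1 ml of an overnight MSSA broth culture were pelleted, resuspended in 100 µl TSB and spread with glass beads. Inoculum cfu was counted by serial dilution onto drug-free agar. Total colonies from at least 3 replicates are reported; frequency is colonies divided by total inoculum.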

Staphylococcus aureus [11] = test: Antibacterial activity against methicillin-susceptible Staphylococcus aureus SH1000 at 2 fold MIC by serial dilution method; format: functional; procedure, shortened: as §6
Escherichia coli [12] = test: Inhibition of Escherichia coli DNA gyrase-mediated formation of supercoiled form of pUC19 at 1 to 100 ug/mL by gel electrophoresis
Procedure, shortened: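 Relaxed circular pUC19 was incubated with purified E. coli DNA gyrase and compound for 1 h at 37 °C. Relaxed and supercoiled DNA were resolved and quantified by gel electrophoresis.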

Staphylococcus aureus [13] = test: Antibacterial activity against methicillin-susceptible Staphylococcus aureus SH1000 at 2.5 fold MIC by serial dilution method; format: functional; procedure, shortened: as §6
Staphylococcus aureus [14] = test: Antibacterial activity against methicillin-susceptible Staphylococcus aureus SH1000 at 1.5 fold MIC by serial dilution method; format: functional; procedure, shortened: as §6

SMILES	MIC (Staphylococcus aureus [1]) [µg/mL]	zone of inhibition at 50 µg/disc (Bacillus anthracis) [mm]	zone of inhibition at 50 µg/disc (Enterococcus faecalis) [mm]	MIC (Staphylococcus aureus [2]) [µg/mL]	Activity [3]	MIC [4] [µg/mL]	Activity [5] [%]	MIC (Staphylococcus aureus [6]) [µg/mL]	zone of inhibition at 50 µg/disc (Escherichia coli [7]) [mm]	zone of inhibition at 20 µg/disc [8] [mm]	zone of inhibition at 20 µg/disc (Bartonella quintana) [mm]	zone of inhibition at 20 µg/disc (Bartonella vinsonii) [mm]	zone of inhibition at 50 µg/disc (Staphylococcus aureus [9]) [mm]	zone of inhibition at 20 µg/disc (Bartonella elizabethae) [mm]	CFU/ml (Staphylococcus aureus [11])	CFU/ml (Staphylococcus aureus [13])	CFU/ml (Staphylococcus aureus [14])	Activity (Staphylococcus aureus [10])	further results
CCC(C)(C)C(=O)N1CCN(c2cc3c(cc2F)c(=O)c(C(=O)O)cn3C2CC2)CC1	1 (≈ 2.33 µM)	57	45	5 (≈ 11.6 µM)	<=10%	0.5 (≈ 1.16 µM)	54	> 100	38	41	27	33	31	32	–	–	–	–	–
CC(=O)N1CCN(c2cc3c(cc2F)c(=O)c(C(=O)O)cn3C2CC2)CC1	10 (≈ 26.8 µM)	89	48	10 (≈ 26.8 µM)	<=10%	–	54	> 100	60	52	6	–	24	58	101	0	41	–	CFU/ml (Staphylococcus aureus [10]): 90; gyrase inhibition (active/inactive) (Escherichia coli [12]): Active
CCCCCCCCCC(=O)N1CCN(c2cc3c(cc2F)c(=O)c(C(=O)O)cn3C2CC2)CC1	10 (≈ 20.6 µM)	6	6	10 (≈ 20.6 µM)	–	5 (≈ 10.3 µM)	–	> 100	6	10	11	9	34	9	–	–	–	inactive	Activity (Staphylococcus aureus [11]): inactive; Activity (Staphylococcus aureus [13]): inactive; Activity (Staphylococcus aureus [14]): inactive
CCCC(C)C(=O)N1CCN(c2cc3c(cc2F)c(=O)c(C(=O)O)cn3C2CC2)CC1 (configuration not stated)	1 (≈ 2.33 µM)	67	33	10 (≈ 23.3 µM)	–	0.8 (≈ 1.86 µM)	–	> 100	33	37	24	30	33	32	4	0	7	inactive	–
CC(C)CC(=O)N1CCN(c2cc3c(cc2F)c(=O)c(C(=O)O)cn3C2CC2)CC1	> 100	70	32	> 100	<=10%	0.2 (≈ 0.481 µM)	32	> 100	36	62	36	40	28	37	–	–	–	–	–
